The whole screen tested about 360,000 compounds, of which about 500 (0.14%) were called active.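 Rule for the calls: active = mean inhibition of at least 70% across replicates, with every replicate also reaching that level; inconclusive = mean inhibition reaches 70% but some replicates fall short; inactive = mean inhibition below 70%.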 The list comes from a sample in which actives are over-represented; it also holds similar structures and randomly drawn compounds.
biological target: Protein S100-A4 (Homo sapiens) (UniProt P26447); experiment: inhibitors of S100A4-myosin IIA peptide binding, primary screen, biochemical, fluorescence polarization, TAMRA-MyoIIA peptide (AID 652163); settings: at 10.7 µM, active compounds read high
How it was run: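 Material: S100A4 monomer (human). Medium: Calcium-containing HEPES buffer, pH 7.2. Probe or stimulus: labelled myosin peptide probe, 5 nM. Compound dosing: one concentration per compound. Timing: polarization read 5 min after assay mix addition, stable 5–60 min. Benchmarks: DMSO as neutral control, TFP as positive control.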

Sequence of Protein S100-A4 (Homo sapiens) (P26447 whole entry, looked up): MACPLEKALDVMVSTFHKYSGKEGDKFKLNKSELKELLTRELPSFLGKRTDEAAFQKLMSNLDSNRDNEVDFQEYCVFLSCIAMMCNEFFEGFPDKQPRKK

inhibition, inactive:
CCCNC(=O)N[C@@H]1C=C[C@H](CC(=O)NC2CCC2)O[C@H]1CO 10%, C/C=C/c1ccccc1[C@@H]1[C@@H](CO)N(S(=O)(=O)c2cccc(F)c2)[C@H]1C#N 15.1%, O=C(C[C@@H]1CC[C@H]2[C@@H](COC[C@H](O)CN2S(=O)(=O)c2ccc(F)cc2)O1)N[C@H]1CCN(Cc2ccccc2)C1 2.74%, COCC#Cc1ccc2c(c1)O[C@H](CN(C)CC1CC1)[C@H](C)CN([C@H](C)CO)S2(=O)=O 4.13%, COc1ccc(S(=O)(=O)Nc2ccc3c(c2)C(=O)N([C@@H](C)CO)C[C@H](C)[C@H](CN(C)Cc2ccc4c(c2)OCO4)OCCCC[C@H](C)O3)cc1 -9.48%, COc1cccc(-c2ccc3n(c2=O)C[C@H]2[C@H](CO)[C@@H](C(=O)NC4CCCC4)[C@@H]3N2C)c1 6.59%, C[C@@H]1CN([C@H](C)CO)C(=O)c2cc(NC(=O)Cn3cnnn3)ccc2O[C@@H]1CN(C)CC1CC1 13.2%, COc1cccc(C(=O)Nc2ccc3c(c2)C(=O)N(C)[C@H]2CC[C@@H](CC(=O)N[C@H](C)c4ccccc4)O[C@H]2CO3)c1 -0.71%, COc1ccc2c3c([nH]c2c1)[C@H](CO)N(C(=O)Nc1cccc(F)c1)CC31CCN(S(=O)(=O)c2ccccc2)CC1 -4.14%, CCCN(C)C[C@@H]1Oc2cc(C#Cc3ccc(F)cc3)ccc2S(=O)(=O)N([C@H](C)CO)C[C@H]1C -10.2%, CCCC(=O)Nc1ccc2c(c1)OC[C@H](C)N(CCC(F)(F)F)C[C@@H](C)[C@H](OC)CN(C)C2=O -10.8%, CC(C)NC(=O)N[C@@H]1CC[C@@H](CCNS(=O)(=O)Cc2ccccc2)O[C@@H]1CO -2.44%, COCC#Cc1ccc([C@@H]2[C@H]3CN(C(=O)C4CCOCC4)CC(=O)N3[C@H]2CO)cc1 10.1%, COc1ccc(CN(C)C[C@@H]2OCCCC[C@H](C)Oc3ccc(NS(=O)(=O)c4ccc(F)cc4)cc3C(=O)N([C@@H](C)CO)C[C@@H]2C)cc1 -2.85%, Cc1noc(C)c1S(=O)(=O)N(C)C[C@H]1OCc2cn(nn2)CCCC(=O)N([C@H](C)CO)C[C@H]1C -10.8%, CO[C@@H]1CN(C)C(=O)c2ccc(NS(=O)(=O)c3cccc(F)c3)cc2OC[C@H](C)N(C(=O)Cc2cccnc2)C[C@@H]1C 0.669%, COCC#Cc1cnc2c(c1)C(=O)N([C@H](C)CO)C[C@@H](C)[C@@H](CN(C)C(=O)Nc1cccc(F)c1)O2 -1.97%, O=C(Nc1nccs1)[C@@H]1[C@@H](CO)[C@@H]2Cn3c(ccc(-c4cccnc4)c3=O)[C@@H]2N1CC1CC1 5.29%, Cc1noc(C)c1S(=O)(=O)Nc1ccc2c(c1)C(=O)N([C@H](C)CO)C[C@H](C)[C@@H](CN(C)C(=O)CCC(F)(F)F)OCCCC[C@H](C)O2 -11.4%, C[C@@H]1CN([C@@H](C)CO)C(=O)c2cccc(NC(=O)Nc3ccccc3)c2O[C@H]1CN(C)Cc1ccccc1 -2.48%, C[C@@H]1CN([C@H](C)CO)C(=O)c2cc(NC(=O)c3ccncc3)ccc2O[C@H]1CN(C)Cc1ccc(Oc2ccccc2)cc1 1.42%, CCC(=O)N1CCCCN2[C@H](C1)[C@@H](c1ccc(/C=C/c3ccccc3)cc1)[C@@H]2CO 3.9%, CN1c2ccc(-c3cccc(F)c3)cc2[C@H]2[C@H](CCN2C(=O)c2cccc(F)c2)[C@H]1CO -3.81%, Cc1cccc(S(=O)(=O)N2C[C@H]3[C@@H](c4ccccc42)[C@H](CO)N3Cc2ccc3c(c2)OCO3)c1 7.88%, COc1ccc(S(=O)(=O)N(C)C[C@H]2Oc3ccc(NC(=O)Nc4c(C)noc4C)cc3C(=O)N([C@@H](C)CO)C[C@@H]2C)cc1 -9.31%, C[C@H]1CN([C@@H](C)CO)C(=O)c2cccc(NC(=O)c3ccncc3)c2O[C@H]1CN(C)C 13.8%, O=C(c1cnccn1)N1CC(=O)N2[C@H](C1)[C@@H](c1ccc(C#CC3CCCC3)cc1)[C@@H]2CO -1.65%, Nc1ncnc2c1ncn2C1OC(CO)CC1O (stereo not given) 0.763%, Cn1cnc(S(=O)(=O)N2C[C@@H](O)COC[C@@H]3O[C@H](CC(=O)NC4CCC4)CC[C@H]32)c1 0.326%, O=C(Nc1ccccc1F)N[C@H]1CC[C@@H](CCNS(=O)(=O)c2ccc(F)cc2)O[C@@H]1CO -5.07%, O=C(NC1CCCCC1)[C@@H]1[C@@H](CO)[C@@H]2Cn3c(cccc3=O)[C@@H]2N1C(=O)CC1CC1 1.5%, C[C@H]1CN([C@@H](C)CO)C(=O)CCCn2cc(nn2)CO[C@H]1CN(C)S(=O)(=O)c1ccc2ccccc2c1 1.04%, Cc1cccc(CN(C)C[C@H]2OCc3cn(nn3)CCCC(=O)N([C@@H](C)CO)C[C@H]2C)c1 -6.24%, CN1C(=O)c2cc(NC(=O)C3CCCC3)ccc2OC[C@H]2O[C@H](CC(=O)NCc3ccccc3F)CC[C@H]21 -2.52%, C[C@@H]1CCCCO[C@H](CN(C)C(=O)c2ccccc2)[C@H](C)CN([C@@H](C)CO)C(=O)c2cc(NC(=O)Nc3ccc4c(c3)OCO4)ccc2O1 -5.3%, COCC(=O)N1CC(=O)N2[C@H](CO)[C@@H](c3ccc(C#CC4CCCCC4)cc3)[C@@H]2C1 -8.44%

inhibition, active:
Cc1noc(C)c1S(=O)(=O)N(C)C[C@H]1OCCCC[C@H](C)Oc2ccc(NS(=O)(=O)c3ccccc3)cc2C(=O)N([C@H](C)CO)C[C@@H]1C 106%, CN1c2ccc(-c3ccccc3)cc2[C@@H]2[C@@H](CCN2C(=O)c2ccccc2)[C@H]1CO 80%, CCCN1[C@H](C(=O)N2CCCCC2)[C@@H](CO)[C@@H]2Cn3c(ccc(-c4ccccc4F)c3=O)[C@@H]21 89.8%
